Measured values collected from several papers.
Lines come from different studies, so protocols differ.
BCHE: Cholinesterase (BCHE, Equus caballus, UniProt P81908)
SLC6A4: Sodium-dependent serotonin transporter (SLC6A4, Homo sapiens, UniProt P31645)

Structure (SMILES) | target | effect on | mode | method | notes | IC50 [µM]
CC=C1[C@H]2C=C(C)C[C@]1(N)c1cc(OCC)c(=O)[nH]c1C2 | BCHE | enzyme activity | inhibitor | Ellman |  | 253
I/C=C/CN1CCN(CCc2ccc3c(c2)CCO3)CC1 | Sigma non-opioid intracellular receptor 1 (Sigmar1, Mus musculus, UniProt O55242) | ligand displacement |  | radioligand | cell membranes | 0.00068
Clc1ccc2c(C3=CCN(CC[C@@H]4CNc5ccccc54)CC3)c[nH]c2c1 | SLC6A4 | ligand displacement |  | radioligand | cell membranes | 0.205
O=P(O)(O)Oc1cccc(OP(=O)(O)O)c1 | Signal transducer and activator of transcription 5A, SH2 (Homo sapiens, UniProt P42229) | ligand displacement |  | FP |  | 50
CC=C1[C@H]2C=C(C)C[C@]1(N)c1cc(I)c(=O)[nH]c1C2 | BCHE | enzyme activity | inhibitor | Ellman |  | 325
NC(=O)NO | Urease (Canavalia ensiformis, UniProt P07374) | enzyme activity | inhibitor |  |  | 7.42
O=C(CNC(=S)NN=Cc1ccc([N+](=O)[O-])cc1)c1ccc([N+](=O)[O-])cc1 | BCHE | enzyme activity | inhibitor | Ellman |  | 326
CCn1cnc2c(Nc3cccc(Cl)c3)nc(N[C@@H]3CCCC[C@@H]3N)nc21 | Ribosomal protein S6 kinase alpha-3, N-terminal kinase domain (RPS6KA3, Homo sapiens, UniProt P51812) | enzyme activity | inhibitor | FP |  | 1
CC=C1[C@H]2C=C(C)C[C@]1(N)c1cc(OCCC)c(=O)[nH]c1C2 | BCHE | enzyme activity | inhibitor | Ellman |  | 87.3
C[C@@H](O)[C@@H]1NC(=O)[C@H](CCCCN)NC(=O)[C@@H](Cc2c[nH]c3ccccc23)NC(=O)[C@H](Cc2ccc(O)cc2)NC(=O)[C@@H](NC(=O)[C@@H](Cc2ccccc2)NC(=O)CCC(C(=O)O)N2CCN(C(CCC(=O)O)C(=O)O)CCN(C(CCC(=O)O)C(=O)O)CC2)CSSC[C@@H](C(=O)N[C@H](CO)[C@@H](C)O)NC1=O (stereo partly shown) | Somatostatin receptor type 2 (Rattus norvegicus, UniProt P30680) | ligand displacement |  | radioligand |  | 0.125
CC=C1[C@H]2C=C(C)C[C@]1(N(C)C)c1ccc(=O)n(C)c1C2 | BCHE | enzyme activity | inhibitor | Ellman |  | 259
NC(=O)N1C[C@@H](CCN2CC=C(c3c[nH]c4cc(Cl)ccc34)CC2)c2ccccc21 | SLC6A4 | ligand displacement |  | radioligand | cell membranes | 0.169
C#CCNc1nc(NCCCCC2CCN(Cc3ccccc3)CC2)c(C#N)c(-c2ccccc2)c1C#N | BCHE | enzyme activity | inhibitor | Ellman |  | 0.61
